Results reported in publication PMC5741288 (Pain Reports, 2016).
In brackets after ≈: the same amount, converted by molar mass. Entries after “also recorded” stand apart in the source; their conditions may differ.

Tests used:
[1] = system: capsaicin-induced flare; experiment: Capsaicin-induced flare area and intensity in humans; type: in vivo, healthy men
Outline: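 Part 2 was a double-blind, 3-way crossover of single oral test compound (10 or 50 mg) or placebo tablets after an overnight fast. Capsaicin cream (0.075% w/w) stayed on the forearm for 30 min. Laser Doppler scans were taken before and after, at predose, 4 h and 144 h postdose. Flare area counted pixels with flux above the 95th percentile (mean + 2 SD) of baseline. Intensity was taken as relative flux.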

[2] = system: heat-evoked pain; type: in vivo, healthy men
Outline: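 In part 1 (single oral tablets, 1–225 mg, or placebo), heat pain detection and tolerance were measured with a 9 × 9 mm Peltier thermode on the volar forearm, to a 52 °C cutoff. Cold and von Frey mechanical pain thresholds were added in part 1b, with ratings on a 0–11 scale. Testing ran predose, 4 and 8 h, days 2, 4 and 6, and follow-up.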

[3] = system: carrageenan-evoked thermal hyperalgesia; conditions: cited from earlier work
[4] = Urinary excretion and renal clearance; type: in vivo, healthy men
Outline: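 Samples were assayed by LC-MS/MS over 5–1000 ng/mL (LLOQ 5 ng/mL). Excreted amount = urine volume × concentration, % of dose = Ae/dose × 100, and renal clearance = Ae/AUC.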

[5] = system: complete Freund's adjuvant–evoked thermal hyperalgesia; conditions: rat; cited from earlier work
[6] = Plasma pharmacokinetics after single oral dose; type: in vivo, healthy men; conditions: for Tmax / half-life: male, human, plasma; for Tmax: Median tmax
Outline: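 After a fast of at least 10 h, single oral tablets were given semirecumbent with 240 mL water (part 1: 1–225 mg; part 2: 10, 50 mg). Plasma was assayed by validated LC-MS/MS over 1–1000 ng/mL (LLOQ 1 ng/mL). Noncompartmental analysis used actual times. Cmax and tmax were taken by inspection, t1/2 = 0.693/λz, CL/F = dose/AUC∞, and Vz/F = D/(λz × AUC∞).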

[7] = target: human TRPV1 receptors; conditions: cited from earlier work
[8] = cited from earlier work
[9] = system: naïve and UVB-sensitized skin; experiment: Sensory testing part 2 on naïve and UVB-sensitized skin; type: in vivo, healthy men
Outline: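 In the part 2 crossover (oral 10 or 50 mg, or placebo), minimal erythema dose was first found with graded UVB on the lower back. Three times that dose was then given to the volar forearm. Warm detection, heat pain detection, heat pain tolerance, mechanical pain threshold and allodynia were tested on UVB-treated and naïve skin. Times were predose, 4, 8, 24, 72, 120 and 144 h, and follow-up, to a 52 °C maximum.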

[10] = QTcF interval; type: in vivo, healthy men
[11] = Oral body temperature and Emax model vs plasma concentration; type: in vivo, healthy men; conditions: for Mean maximum body temperature: part 2
Outline: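 Oral temperature was recorded as a safety measure in healthy men after single oral tablet doses (part 1: 1–225 mg; part 2: 10, 50 mg, placebo). The maximum value was summarised per dose. An Emax model with baseline effect E0, Emax and EC50 related body temperature to plasma concentration of the test compound.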

[12] = part 1, vs plasma concentration

Renal clearance ([4]; in vivo): negligible | Concentrations in urine ([4]; lower limit of quantification 5 ng/mL): below the quantification limit | Tmax ([6]; oral, 50 mg, part 2, 10 and 50 mg, tablet, fasted): ~3 h | half-life ([6]; oral, Mean elimination half-life, part 1, doses of 1 to 225 mg): 29.9 to 85.9 h | Tmax ([6]; oral, across the dose range administered (discussion)): 2 to 4.5 h | Tmax ([6]; oral, part 1, doses of 1 to 225 mg, tablet, fasted): 2.02 to 4.44 h | half-life ([6]; po, Terminal phase half-life, single oral doses): 30 to 86 h | EC50 ([11]; Homo sapiens, po, read-out: EC50, body temperature Emax model): 0.0327 mg/L (≈ 0.0774 µM) | Participants with body temperature ≥39°C ([11]; part 1, 120-mg, approximately 11-hour postdose): 1 participant | E0, body temperature Emax model [11, 12]: 36.6 °C | Emax, body temperature Emax model [11, 12]: 37.6 °C | Mean maximum body temperature ([11]; 10 mg): 37.9 °C | Mean maximum body temperature ([11]; 50 mg): 38.0 °C
SMILES: CC(C)(O)c1ccccc1-c1ccc2[nH]c(/C=C/c3ccc(C(F)(F)F)cc3)nc2c1 [JNJ-39439335, trans-2-(2-{2-[2-(4-Trifluoromethyl-phenyl)-vinyl]-1H-benzimidazol-5-yl}-phenyl)-propan-2-ol]
Plasma concentration giving maximum effect on flare area and flare intensity ([1]; 4-hour postdose): ≥ 90 ng/mL | Plasma concentration giving maximum effect on flare area and flare intensity ([1]; 144-hour postdose): > 5 ng/mL | Capsaicin-induced flare intensity and flare area ([1]; part 2, 10 and 50 mg, 4- and 144-hour postdose): dose-related reduction | Capsaicin-induced flare area and flare intensity ([1]; part 2, 50-mg dose, 144 hours postdose): complete blocking; also recorded: completely blocked | Heat pain detection threshold, heat pain tolerance, and heat pain latency ([2]; effect of treatment): clear, consistent dose-related increases | Mechanical pain detection threshold ([2]; healthy human participants (discussion)): no effect | Dose levels at which mean HPT increased from predose to postdose ([2]; part 1): ≥ 2 mg | Doses at which most participants reached the HPD cutoff temperature (52°C) ([2]; part 1): ≥ 30 mg | Cold pain detection threshold ([2]; part 1b, 15- to 225-mg dose range): No clear separation from placebo and no clear dose-related effect | Mean heat pain latency ([2]; part 1b, all dose levels tested (15 to 225 mg), predose to postdose): Increases in mean heat pain latency values | Near maximally effective plasma concentration at the ED80 ([3]; rat carrageenan model of inflammatory pain): 0.009 mg/L | Carrageenan-evoked thermal hyperalgesia ([3]; rat): significantly attenuated | Complete Freund's adjuvant–evoked thermal hyperalgesia [5]: significantly attenuated | Dose proportionality of exposure (Cmax, AUC∞) ([6]; doses of 1 to 225 mg): less than dose-proportional increase in exposure | IC50 [7]: 4.7 nM | Safety margins in 4-week toxicology studies ([8]; rat and dog): acceptable safety margins | AUC24h at the no-observed-adverse-effect level dose ([8]; rat, most sensitive animal species): 10,700 ng·h·mL^−1 | HPD threshold, HPT, and warm detection threshold ([9]; naïve and UVB-sensitized skin, 10 and 50 mg): dose-dependent increase | Mechanical pain detection threshold ([9]; naïve skin or UVB-sensitized skin): no clear treatment or dose-related effects | Plasma concentration at which most participants detected warmth before 52°C ([9]; warm detection threshold): < 200 ng/mL | Participants with increase in QTcF of >30 milliseconds or QTcF >450 milliseconds ([10]; either part of the study): No participant | Participants with QTcF interval shortening of >30 milliseconds vs baseline ([10]; part 1, 10 mg dose group): 2 n | Participants with QTcF interval shortening of >30 milliseconds vs baseline ([10]; part 1, 15 mg dose group): 3 n | Participants with QTcF interval shortening of >30 milliseconds vs baseline ([10]; part 1, 120 mg dose group): 2 n | Participants with QTcF interval shortening of >30 milliseconds vs baseline ([10]; part 1, 225 mg dose group): 2 n | Participants with QTcF interval shortening of >30 milliseconds vs baseline ([10]; part 1, all JNJ-39439335 doses): 9 participants | Participants with QTcF interval shortening of >30 milliseconds vs baseline ([10]; part 2, 50 mg): 4 participants
